Like-named read-outs stand apart in the source and are kept apart here.
Tests used:
DENV NS3h [1] = target: T1, DENV NS3h (Dengue virus type 2, UniProt Q91H74); format: biochemical; details: read-out: DENV ATPase IC50; DENV NS3h-catalyzed ATP hydrolysis; 100 μM ATP, poly(U) RNA, pH 7.5
DENV NS3h [2] = target: T1, DENV NS3h; format: biochemical; details: for IC50: read-out: DENV RNA-helicase IC50, DENV NS3h RNA unwinding, 100 nM DENV helicase
HCV NS3h [3] = target: T2, HCV NS3h (Hepatitis C virus genotype 1b, UniProt Q9WMX2); assay: HCV NS3h-catalyzed ATP hydrolysis assay; format: biochemical; details: read-out: HCV ATPase IC50
Summary of the method: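 HCV NS3h (4 nM) in 25 mM Tris pH 7.5, 1.25 mM MgCl2, 100 μM ATP, 15 μM poly(U) RNA (as nucleotide), 33 μg/mL BSA, 0.07% Tween 20, 0.3 mM DTT, 0.6% DMSO. Started with MgCl2; 30 min at 23 °C. Released phosphate read at 620 nm with Biomol Green. Scaled to 6.7 μM ATA (100%) and DMSO (0%). IC50 from variable-slope nonlinear fit.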

HCV NS3h [4] = target: T2, HCV NS3h; assay: HCV NS3h RNA unwinding assay; format: biochemical; details: read-out: HCV RNA-helicase IC50, values without asterisk
HCV NS3h [5] = target: T2, HCV NS3h; details: read-out: HCV DNA-helicase IC50; HCV NS3h DNA unwinding; ref Li et al.[36]; cited from earlier work
[6] = tested on: herpes simplex virus helicase; details: read-out: helicase-catalyzed ATP hydrolysis IC50, cited from earlier work
[7] = tested on: subgenomic DENV-2 replicon; assay: DENV subgenomic replicon assay
[8] = tested on: West Nile virus (Kunjin subtype); assay: West Nile virus; format: cell-based; details: 50 μM compound, BHK cells, 72 h

T1 sequence (Q91H74 1646-2093 limits assumed): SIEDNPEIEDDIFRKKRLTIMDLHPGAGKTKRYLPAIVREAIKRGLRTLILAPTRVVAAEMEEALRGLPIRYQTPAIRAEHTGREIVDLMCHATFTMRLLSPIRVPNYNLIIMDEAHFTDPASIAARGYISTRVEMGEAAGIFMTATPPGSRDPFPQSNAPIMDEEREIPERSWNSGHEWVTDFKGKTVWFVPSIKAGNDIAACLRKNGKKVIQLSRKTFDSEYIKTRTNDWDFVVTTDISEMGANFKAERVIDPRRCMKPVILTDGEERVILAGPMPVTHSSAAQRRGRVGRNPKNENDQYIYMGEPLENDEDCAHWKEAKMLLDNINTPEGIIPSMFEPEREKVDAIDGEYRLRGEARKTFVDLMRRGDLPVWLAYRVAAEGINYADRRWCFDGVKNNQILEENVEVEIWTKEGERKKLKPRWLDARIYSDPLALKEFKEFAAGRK
T2 sequence (Q9WMX2 1192-1657): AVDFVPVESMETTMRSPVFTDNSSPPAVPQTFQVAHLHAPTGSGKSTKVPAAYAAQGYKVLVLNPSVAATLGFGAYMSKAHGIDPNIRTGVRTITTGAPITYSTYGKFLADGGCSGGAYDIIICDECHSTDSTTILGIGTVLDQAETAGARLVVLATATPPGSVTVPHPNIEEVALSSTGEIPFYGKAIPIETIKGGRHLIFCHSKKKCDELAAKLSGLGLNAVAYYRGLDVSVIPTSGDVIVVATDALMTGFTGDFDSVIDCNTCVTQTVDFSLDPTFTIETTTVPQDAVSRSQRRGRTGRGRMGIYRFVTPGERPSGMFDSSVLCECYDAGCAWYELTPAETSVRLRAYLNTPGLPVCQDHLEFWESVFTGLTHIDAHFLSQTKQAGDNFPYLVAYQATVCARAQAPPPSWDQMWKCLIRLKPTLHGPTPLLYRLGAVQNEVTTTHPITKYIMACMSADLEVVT

Compound | IC50 (DENV NS3h [1]) | IC50 (DENV NS3h [2]) | IC50 (HCV NS3h [3]) | IC50 (HCV NS3h [4]) | IC50 (HCV NS3h [5]) | other results
Cc1ccc2nc(-c3ccc4nc(-c5ccc(NC(=O)c6cc(C(F)(F)F)ccc6F)cc5)sc4c3)sc2c1S(=O)(=O)O [compound 21] | 3.8 ± 0.2 µM | 5.4 ± 1.3 µM | 16 ± 2 µM | 7.5 ± 2 µM | 6.4 ± 2 µM | –
Cc1ccc2nc(-c3ccc4nc(-c5ccc(NC(=O)c6cc(F)ccc6C(F)(F)F)cc5)sc4c3)sc2c1S(=O)(=O)O [compound 22] | 7.2 ± 0.8 µM | – | 65 ± 10 µM | – | 19 ± 15 µM | –
Cc1cccc(C)c1N(CC(=O)Nc1ccc(-c2ncon2)cc1)C(=O)C1CCS(=O)(=O)CC1 [amenamevir] | – | – | – | – | – | IC50 ([6]; HSV helicase): 0.078 µM
Cc1ccc2nc(-c3ccc4nc(-c5ccc(NC(=O)c6c(F)cccc6C(F)(F)F)cc5)sc4c3)sc2c1S(=O)(=O)O [compound 17] | – | – | 93 ± 16 µM | 32.5 ± 7 µM | 17 ± 6 µM | –
Cc1ccc2nc(-c3ccc4nc(-c5ccc(NC(=O)c6ccc(NC(=O)OCC7c8ccccc8-c8ccccc87)cc6)cc5)sc4c3)sc2c1S(=O)(=O)O [compound 12] | 1.3 ± 0.3 µM | 3.5 ± 1.7 µM | 39 ± 31 µM | 2.8 ± 1 µM | 5.4 ± 1 µM | –
Cc1ccc2nc(-c3ccc4nc(-c5ccc(NC(=O)c6cc(C(F)(F)F)cc(C(F)(F)F)c6)cc5)sc4c3)sc2c1S(=O)(=O)O.N [compound 20] | 63 ± 20 µM | 7.7 ± 1.8 µM | > 200 µM | – | – | times less compound needed to inhibit RNA unwinding than ATP hydrolysis (DENV NS3h [2]; DENV NS3h, unwinding vs ATPase): about 8 times
Cc1ccc2nc(-c3ccc4nc(-c5ccc(NC(=O)c6ccc(N)cc6)cc5)sc4c3)sc2c1S(=O)(=O)O [compound 2] | 2.8 ± 0.6 µM | 7.6 ± 1.6 µM | 58 ± 10 µM | – | 10 ± 2.4 µM | –
Cc1ccc2nc(-c3ccc4nc(-c5ccc(NC(=O)c6cccc(Cl)c6)cc5)sc4c3)sc2c1S(=O)(=O)O [compound 13] | 4 ± 0.8 µM | 5.1 ± 0.9 µM | 24 ± 5 µM | 5.9 ± 2 µM | 2.6 ± 1 µM | –
Cc1ccc2nc(-c3ccc4nc(-c5ccc(NC(=O)c6cccc(C(F)(F)F)c6F)cc5)sc4c3)sc2c1S(=O)(=O)O [compound 18] | 4.3 ± 0.3 µM | – | 42 ± 14 µM | – | 9.2 ± 3 µM | –
Cc1ccc2nc(-c3ccc4nc(-c5ccc(NC(=O)c6ccc(F)cc6)cc5)sc4c3)sc2c1S(=O)(=O)O [compound 3] | 3 ± 0.4 µM | 6.6 ± 0.9 µM | 32 ± 7 µM | – | 5.2 ± 0.6 µM | –
Cc1ccc(C(=O)Nc2ccc(-c3nc4ccc(-c5nc6ccc(C)c(S(=O)(=O)O)c6s5)cc4s3)cc2)cc1 [compound 7] | 1.1 ± 0.2 µM | 4.3 ± 1.9 µM | 61 ± 1 µM | 3.9 ± 1 µM | 3.3 ± 0.3 µM | –
Cc1ccc2nc(-c3ccc4nc(-c5ccc(NC(=O)c6ccc(Cl)cc6)cc5)sc4c3)sc2c1S(=O)(=O)O [compound 6] | 1.4 ± 0.2 µM | 5.6 ± 1.2 µM | 53 ± 4 µM | 3.3 ± 1 µM | 3.4 ± 0.3 µM | –
Cc1ccc2nc(-c3ccc4nc(-c5ccc(NC(=O)c6ccc(C(C)(C)C)cc6)cc5)sc4c3)sc2c1S(=O)(=O)O [compound 9] | 4 ± 0.5 µM | 10 ± 3.4 µM | > 200 µM | – | 8.2 ± 1 µM | –
COC(=O)c1ccc(C(=O)Nc2ccc(-c3nc4ccc(-c5nc6ccc(C)c(S(=O)(=O)O)c6s5)cc4s3)cc2)cc1.N [compound 5] | 0.4 ± 0.1 µM | 7.9 ± 2.5 µM | > 200 µM | – | 9.7 ± 4.6 µM | times more compound needed to inhibit RNA unwinding than ATP hydrolysis (DENV NS3h [2]; DENV NS3h, unwinding vs ATPase): About 20 times
Cc1ccc2nc(-c3ccc4nc(-c5ccc(NC(=O)c6cc(F)cc(C(F)(F)F)c6)cc5)sc4c3)sc2c1S(=O)(=O)O [compound 23] | 11 ± 5.7 µM | – | > 200 µM | 9.8 ± 3 µM | 28 ± 7 µM | –
COc1ccc(C(=O)Nc2ccc(-c3nc4ccc(-c5nc6ccc(C)c(S(=O)(=O)O)c6s5)cc4s3)cc2)cc1 [compound 4] | 3 ± 0.5 µM | – | 115 ± 14 µM | – | 10 ± 2.6 µM | –
Cc1ccc2nc(-c3ccc4nc(-c5ccc(NC(=O)c6ccc(Cl)c(Cl)c6)cc5)sc4c3)sc2c1S(=O)(=O)O [compound 14] | 2.7 ± 0.2 µM | 3.6 ± 0.9 µM | 53 ± 3 µM | – | 3.7 ± 1 µM | –
Cc1ccc2nc(-c3ccc4nc(-c5ccc(NC(=O)c6ccccc6)cc5)sc4c3)sc2c1S(=O)(=O)O [compound 1] | 5.3 ± 1.2 µM | – | 69 ± 6 µM | 8.5 ± 2 µM | 11 ± 1.5 µM | –
Cc1ccc2nc(-c3ccc4nc(-c5ccc(NC(=O)c6ccc(Br)cc6)cc5)sc4c3)sc2c1S(=O)(=O)O [compound 11] | 1.1 ± 0.1 µM | 5 ± 1.2 µM | 21 ± 6 µM | – | 5.2 ± 4 µM | –
Cc1nc(N(C)C(=O)Cc2ccc(-c3ccccn3)cc2)sc1S(N)(=O)=O [BAY 57-1293] | – | – | – | – | – | IC50 ([6]; purified HSV helicase): 0.03 µM
Cc1ccc2nc(-c3ccc4nc(-c5ccc(NC(=O)c6ccc(N(C)C)cc6)cc5)sc4c3)sc2c1S(=O)(=O)O [compound 10] | 3.4 ± 0.3 µM | – | > 200 µM | 8.6 ± 2 µM | 11 ± 6.7 µM | –
Cc1ccc2nc(-c3ccc4nc(-c5ccc(NC(=O)c6ccc(C(F)(F)F)c(F)c6)cc5)sc4c3)sc2c1S(=O)(=O)O [compound 19] | 3.5 ± 1.1 µM | – | 55 ± 42 µM | 5.4 ± 2 µM | 17 ± 7 µM | –
Cc1ccc2nc(-c3ccc4nc(-c5ccc(NC(=O)c6ccc7nc(-c8ccc(N)cc8)sc7c6)cc5)sc4c3)sc2c1S(=O)(=O)O.N [compound 24] | 0.5 ± 0.1 µM | 1.5 ± 0.2 µM | – | 2 ± 0.7 µM | – | TI (CC50/replicon EC50) ([7]; BHK cell viability CC50 / replicon EC50): 17; inhibition of DENV replicon (in words) ([7]; concentration-response): reduced replication of a subgenomic DENV replicon in cells in a concentration-dependent manner; inhibition of replicon content in concentration-response assays ([7]; eight-point two-fold dilution series starting at 100 μM): more than 90%; EC50 ([7]; read-out: replicon EC50, BHK cell DENV replicon content, 72 h): 7.1 ± 3 µM
Cc1cc(N2C(=O)C(O)=C(C(=O)c3ccc(C)o3)C2c2cc(Cl)cc(Cl)c2)no1 (stereo not drawn) [compound 25] | – | – | – | – | – | effect on West Nile virus plaque-forming units (in words) [8]: lowering plaque-forming units (pfu) to the greatest extent
Cc1ccc2nc(-c3ccc4nc(-c5ccc(NC(=O)c6ccccc6C(F)(F)F)cc5)sc4c3)sc2c1S(=O)(=O)O [compound 15] | 5.4 ± 0.8 µM | – | 71 ± 23 µM | 22.8 ± 5 µM | 14 ± 1 µM | –
Cc1ccc2nc(-c3ccc4nc(-c5ccc(NC(=O)c6ccc(C(F)(F)F)cc6)cc5)sc4c3)sc2c1S(=O)(=O)O [compound 8] | 1.2 ± 0.2 µM | 5.2 ± 0.6 µM | 111 ± 60 µM | 2.8 ± 2 µM | 1.8 ± 0.4 µM | –
Cc1ccc2nc(-c3ccc4nc(-c5ccc(NC(=O)c6cccc(C(F)(F)F)c6)cc5)sc4c3)sc2c1S(=O)(=O)O [compound 16] | 9.7 ± 3.1 µM | – | > 200 µM | 22.4 ± 8 µM | 20 ± 12 µM | –

— article PMC4444071 (ACS infectious diseases, 2015)
